{"source": "ChEMBL document CHEMBL4330143", "about": "“Maximizing ER-α Degradation Maximizes Activity in a Tamoxifen-Resistant Breast Cancer Model: Identification of GDC-0927” (ACS Med Chem Lett, 2019)", "key": {"Cytochrome P450 2D6": {"target": "Cytochrome P450 2D6 (Homo sapiens, UniProt P10635)", "sequence (P10635 whole entry)": "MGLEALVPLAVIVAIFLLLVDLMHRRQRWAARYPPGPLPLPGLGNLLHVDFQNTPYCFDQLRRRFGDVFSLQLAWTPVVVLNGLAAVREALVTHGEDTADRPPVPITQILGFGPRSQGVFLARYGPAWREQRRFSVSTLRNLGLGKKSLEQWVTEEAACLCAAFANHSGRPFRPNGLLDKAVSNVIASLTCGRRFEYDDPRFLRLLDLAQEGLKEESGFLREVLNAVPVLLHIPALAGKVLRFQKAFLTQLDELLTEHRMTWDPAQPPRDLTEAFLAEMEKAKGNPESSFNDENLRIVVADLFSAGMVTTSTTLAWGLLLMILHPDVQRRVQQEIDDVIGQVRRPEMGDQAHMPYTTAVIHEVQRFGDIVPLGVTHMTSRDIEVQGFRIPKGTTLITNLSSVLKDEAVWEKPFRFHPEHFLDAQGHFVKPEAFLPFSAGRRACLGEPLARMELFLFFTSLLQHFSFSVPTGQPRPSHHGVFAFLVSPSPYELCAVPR", "assay": "Competitive inhibition of CYP2D6 (unknown origin)", "type": "ADME"}, "[1]": {"assay": "Unbound AUC (0 to 24 hrs) in nude mouse xenografted with tamoxifen-resistant human MCF7 cells at 100 mg/kg, po daily for 28 days measured on day 28 post last dose", "type": "ADME, organism-based", "conditions": "in vivo", "procedure,_shortened": "(§1)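 Tamoxifen-resistant MCF-7 xenograft mice carrying subcutaneous 0.72 mg estradiol pellets. Plasma pharmacokinetics sampled on day 28 of the study, at take-down.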"}, "[2]": {"assay": "Unbound fraction in mouse plasma", "type": "ADME, cell-free"}, "Cytochrome P450 2C9": {"target": "Cytochrome P450 2C9 (Homo sapiens, UniProt P11712)", "sequence (P11712 whole entry)": "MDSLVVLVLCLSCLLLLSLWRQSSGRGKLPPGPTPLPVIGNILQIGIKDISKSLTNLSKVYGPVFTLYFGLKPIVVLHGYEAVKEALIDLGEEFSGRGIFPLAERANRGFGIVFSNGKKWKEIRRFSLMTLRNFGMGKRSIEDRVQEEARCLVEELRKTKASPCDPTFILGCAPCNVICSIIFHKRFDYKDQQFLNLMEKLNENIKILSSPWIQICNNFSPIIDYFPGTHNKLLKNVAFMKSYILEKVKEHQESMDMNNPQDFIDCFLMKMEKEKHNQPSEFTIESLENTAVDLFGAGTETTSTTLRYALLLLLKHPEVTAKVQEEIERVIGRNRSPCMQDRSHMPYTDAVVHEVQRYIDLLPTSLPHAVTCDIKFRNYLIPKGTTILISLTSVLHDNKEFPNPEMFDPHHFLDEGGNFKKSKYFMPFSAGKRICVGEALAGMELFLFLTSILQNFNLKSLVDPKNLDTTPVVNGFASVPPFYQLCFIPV", "assay": "Inhibition of CYP2C9 (unknown origin)", "type": "ADME"}, "[3]": {"target": "T1, Mineralocorticoid receptor (Homo sapiens) (UniProt P08235)", "T1 sequence (whole entry)": "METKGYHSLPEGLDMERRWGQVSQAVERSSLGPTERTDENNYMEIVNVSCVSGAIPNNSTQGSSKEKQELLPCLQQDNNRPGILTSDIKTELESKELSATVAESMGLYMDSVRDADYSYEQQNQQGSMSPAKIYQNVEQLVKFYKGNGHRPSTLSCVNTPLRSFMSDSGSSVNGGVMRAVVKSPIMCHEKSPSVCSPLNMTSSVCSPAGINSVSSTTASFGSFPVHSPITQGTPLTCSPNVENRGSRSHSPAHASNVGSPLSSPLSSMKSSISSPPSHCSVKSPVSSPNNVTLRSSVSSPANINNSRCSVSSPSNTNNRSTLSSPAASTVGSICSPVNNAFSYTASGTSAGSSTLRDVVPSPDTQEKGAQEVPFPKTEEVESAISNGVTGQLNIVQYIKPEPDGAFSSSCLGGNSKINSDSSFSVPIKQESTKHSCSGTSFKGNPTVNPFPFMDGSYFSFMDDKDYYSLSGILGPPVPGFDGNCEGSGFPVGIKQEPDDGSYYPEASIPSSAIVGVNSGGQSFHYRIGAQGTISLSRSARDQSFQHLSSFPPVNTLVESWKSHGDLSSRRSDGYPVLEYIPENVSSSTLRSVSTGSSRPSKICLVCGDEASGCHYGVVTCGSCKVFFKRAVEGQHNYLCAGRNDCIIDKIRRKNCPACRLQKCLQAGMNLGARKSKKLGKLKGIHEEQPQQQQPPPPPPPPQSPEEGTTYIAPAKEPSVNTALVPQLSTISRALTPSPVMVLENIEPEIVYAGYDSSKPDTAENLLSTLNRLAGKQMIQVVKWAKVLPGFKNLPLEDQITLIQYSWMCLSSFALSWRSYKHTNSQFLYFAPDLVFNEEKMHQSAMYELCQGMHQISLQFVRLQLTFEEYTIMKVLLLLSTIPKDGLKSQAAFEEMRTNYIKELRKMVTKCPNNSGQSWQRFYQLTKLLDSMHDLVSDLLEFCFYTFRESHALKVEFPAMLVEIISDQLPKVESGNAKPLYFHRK", "assay": "Antagonist activity at MR (unknown origin) by transcriptional reporter assay"}, "[4]": {"assay": "AUC in rat at 10 mg/kg, po daily for 3 days measured on day 3 post last dose", "type": "ADME, organism-based", "conditions": "in vivo"}, "[5]": {"assay": "AUC (0 to 24 hrs) in nude mouse xenografted with tamoxifen-resistant human MCF7 cells at 100 mg/kg, po daily for 28 days measured on day 28 post last dose", "type": "ADME, organism-based", "parameters": "time < 24 hr, dose 100 mg/kg, route oral", "conditions": "in vivo", "procedure,_shortened": "as §1"}, "[6]": {"assay": "Cmax in nude mouse xenografted with tamoxifen-resistant human MCF7 cells at 100 mg/kg, po daily for 28 days measured on day 28 post last dose", "type": "ADME, organism-based", "parameters": "dose 100 mg/kg, route oral", "conditions": "in vivo", "procedure,_shortened": "as §1"}, "MCF7": {"system": "MCF7", "assay": "Antitumor activity against tamoxifen-resistant human MCF7 cells xenografted in nude mouse at 100 mg/kg, po daily for 28 days", "type": "functional, organism-based", "procedure,_shortened": "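Tamoxifen-resistant MCF-7 tumours grown subcutaneously in mice, with estradiol supplied from subcutaneous 0.72 mg estradiol pellets.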"}, "[7]": {"target": "T2, Progesterone receptor (Homo sapiens) (UniProt P06401)", "T2 sequence (whole entry)": "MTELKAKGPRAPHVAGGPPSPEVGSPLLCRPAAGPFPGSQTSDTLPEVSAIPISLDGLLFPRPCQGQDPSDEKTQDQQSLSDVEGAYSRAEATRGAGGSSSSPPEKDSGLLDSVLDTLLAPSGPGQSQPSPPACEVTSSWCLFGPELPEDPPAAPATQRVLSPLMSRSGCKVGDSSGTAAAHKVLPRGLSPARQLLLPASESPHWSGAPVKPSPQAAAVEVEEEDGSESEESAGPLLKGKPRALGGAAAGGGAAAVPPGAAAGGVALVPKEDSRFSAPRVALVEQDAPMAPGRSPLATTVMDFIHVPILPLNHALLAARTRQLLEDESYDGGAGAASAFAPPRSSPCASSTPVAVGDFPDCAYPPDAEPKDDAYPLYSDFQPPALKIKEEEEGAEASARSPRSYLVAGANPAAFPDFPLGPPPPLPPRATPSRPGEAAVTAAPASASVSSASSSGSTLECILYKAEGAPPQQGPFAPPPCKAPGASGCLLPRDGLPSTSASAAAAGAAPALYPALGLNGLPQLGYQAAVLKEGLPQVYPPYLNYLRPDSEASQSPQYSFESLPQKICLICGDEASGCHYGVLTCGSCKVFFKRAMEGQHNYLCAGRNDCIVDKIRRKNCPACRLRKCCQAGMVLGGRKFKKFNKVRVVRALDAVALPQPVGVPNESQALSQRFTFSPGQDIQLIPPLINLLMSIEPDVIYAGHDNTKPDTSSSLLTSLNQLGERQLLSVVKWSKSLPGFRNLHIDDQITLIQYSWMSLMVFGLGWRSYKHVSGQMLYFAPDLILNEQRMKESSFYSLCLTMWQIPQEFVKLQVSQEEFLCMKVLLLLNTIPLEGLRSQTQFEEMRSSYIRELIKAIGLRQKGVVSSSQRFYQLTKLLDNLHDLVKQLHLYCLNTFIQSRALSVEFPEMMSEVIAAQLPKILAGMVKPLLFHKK", "assay": "Antagonist activity at PR-B (unknown origin) by transcriptional reporter assay"}, "[8]": {"assay": "Genotoxicity in Salmonella typhimurium TA98 by Ames test", "type": "toxicity", "conditions": "salmonella enterica subsp. enterica serovar […]"}, "[9]": {"target": "Sodium-dependent dopamine transporter (Homo sapiens, UniProt Q01959)", "sequence (Q01959 whole entry)": "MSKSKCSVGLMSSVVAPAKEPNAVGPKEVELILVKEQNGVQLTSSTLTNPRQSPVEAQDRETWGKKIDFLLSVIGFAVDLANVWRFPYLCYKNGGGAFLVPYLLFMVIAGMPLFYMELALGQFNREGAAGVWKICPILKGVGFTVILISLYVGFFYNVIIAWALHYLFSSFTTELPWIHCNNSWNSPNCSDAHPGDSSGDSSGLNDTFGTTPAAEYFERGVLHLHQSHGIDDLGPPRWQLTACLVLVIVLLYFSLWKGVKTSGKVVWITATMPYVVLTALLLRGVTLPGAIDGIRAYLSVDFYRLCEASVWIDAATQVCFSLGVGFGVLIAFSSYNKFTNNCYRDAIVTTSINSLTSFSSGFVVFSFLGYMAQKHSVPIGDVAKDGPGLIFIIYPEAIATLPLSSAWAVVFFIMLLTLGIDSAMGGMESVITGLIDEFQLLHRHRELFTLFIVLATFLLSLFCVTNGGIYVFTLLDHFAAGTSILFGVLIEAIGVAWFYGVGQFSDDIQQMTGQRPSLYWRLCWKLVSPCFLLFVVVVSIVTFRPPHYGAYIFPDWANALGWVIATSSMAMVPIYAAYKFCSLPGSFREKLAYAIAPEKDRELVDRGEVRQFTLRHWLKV", "assay": "Inhibition of dopamine transporter (unknown origin)", "procedure,_shortened": "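Cell-based functional follow-up assay, done after hits in a radioligand binding panel run under protein-free conditions. Value reported as IC50.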"}}, "note": "Activity calls are given as the source filed them. The rule behind the calls is not given here.", "data": [{"smiles": "CC1=C(c2cccc(O)c2)[C@H](c2ccc(OCCN3CC(CF)C3)cc2)Oc2ccc(O)cc21", "values": [{"measurement": "IC50", "setting": "Cytochrome P450 2D6", "result": "> 10", "unit": "µM"}, {"measurement": "fAUC", "setting": "[1]", "result": 130, "unit": "ng·h/mL"}, {"measurement": "Fu", "setting": "[2]", "result": 1.9, "unit": "%"}, {"measurement": "IC50", "setting": "Cytochrome P450 2C9", "result": 3.2, "unit": "µM"}, {"measurement": "inhibition", "setting": "[3]", "result": "inactive"}, {"measurement": "AUC at 72 h", "setting": "[4]", "result": 160, "unit": "ng·h/mL"}, {"measurement": "AUC at 24 h", "setting": "[5]", "result": 6900, "unit": "ng·h/mL"}, {"measurement": "Cmax", "setting": "[6]", "result": 950, "unit": "ng/mL"}, {"measurement": "Activity", "setting": "MCF7", "result": "Active"}, {"measurement": "inhibition", "setting": "[7]", "result": "inactive"}, {"measurement": "Activity", "setting": "[8]", "result": "Non-Toxic"}, {"measurement": "IC50", "setting": "[9]", "result": 0.39, "unit": "µM"}]}]}
